The term IC50 denotes the point on the concentration scale where inhibition reaches its midpoint.

Molecules are shown by their SMILES. A value given as a limit tells only on which side of the number the result lay.

For 23 compounds, IC50 and Activity results are on record in ChEMBL document CHEMBL1143049, “Preparation, biological activity and endogenous occurrence of N6-benzyladenosines” (Bioorg Med Chem, 2007).

One experiment concerns CCRF-CEM. Briefly: Antitumor activity against human CEM cells after 72 hrs by Calcein AM assay. Format: functional, cell-based. A digest of the protocol:
(§1)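 Cells grown in DMEM at 37 °C under 5% CO2. Compounds added after 12 h preincubation in 96-well plates, final 0.5-170 μM, with 0.6% final DMSO, then 72 h exposure. Viable cells stained with Calcein AM for 1 h and read at 485/538 nm. IC50 (concentration lethal to 50% of cells) taken from dose-response curves. Run in quadruplicate.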

For another experiment, the system named is Triticum aestivum. Briefly: Cytokinin activity in wheat assessed as retention of chlorophyll in excised wheat leaves at 0.1 mmol/L relative to 6-Benzylaminopurine by senescence assay. Format: functional. A digest of the protocol:
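Senescence assay measuring chlorophyll retention in excised wheat leaves. DMSO stocks brought to 10^-3 M with water, then diluted in assay medium to a final DMSO of at most 0.2%. Concentrations 10^-4 to 10^-8 M, quintuplicate, repeated at least three times. Response at the optimal concentration normalised to BAP optimum = 100.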

Another experiment relates to HOS. Briefly: Antitumor activity against human HOS cells after 72 hrs by Calcein AM assay. Format: functional, cell-based. An outline of the steps: as §1
The test system of a further experiment is K562. The experiment in a line: Antitumor activity against human K562 cells after 72 hrs by Calcein AM assay. Format: functional, cell-based. The conditions noted are these: K562, 72 h. A digest of the protocol:
as §1

For a further experiment, the system named is Amaranthus. Briefly: Cytokinin activity in Amaranthus cotyledons assessed as dark induction of betacyanin synthesis at 0.1 mmol/L relative to 6-Benzylaminopurine. Format: functional. An outline of the steps: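 Dark induction of betacyanin in excised Amaranthus cotyledons. DMSO stock brought to 10^-3 M in water, diluted into assay medium (DMSO ≤0.2%). Tested over 10^-4 to 10^-8 M, five replicates per concentration, assay repeated at least three times. Response at the optimal concentration expressed relative to BAP at its optimum (set to 100).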

The nature of experiment [1]: Antitumor activity against human MCF cells after 72 hrs by Calcein AM assay. Format: functional, cell-based. An outline of the steps: as §1
Another experiment has as its system B16. The experiment in a line: Antitumor activity against mouse B16 cells after 72 hrs by Calcein AM assay. Format: functional, cell-based. The conditions noted are these: B16, 72 h. A digest of the protocol: as §1
Another experiment relates to G-361. Briefly: Antitumor activity against human G361 cells after 72 hrs by Calcein AM assay. Format: functional, cell-based. To be noted: G-361, 72 h. An outline of the steps:
as §1

Another experiment relates to HL-60. Briefly: Antitumor activity against human HL60 cells after 72 hrs by Calcein AM assay. Format: functional, cell-based. To be noted: HL-60, 72 h. A digest of the protocol: as §1
Another experiment deals with Nicotiana tabacum. The experiment in a line: Cytokinin activity in tobacco assessed as stimulation of callus growth at 1 umol/L relative to 6-Benzylaminopurine. Format: functional. A digest of the protocol: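 Stimulation of tobacco callus growth. Compounds dissolved in DMSO, brought to 10^-3 M in water and diluted into medium (DMSO ≤0.2%). Range 10^-4 to 10^-8 M, five replicates per concentration, at least three independent repeats. Activity at the optimal concentration given relative to BAP's optimal response, taken as 100.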

Experiment [2] can be described thus: Cytotoxicity against mouse NIH 3T3 cells after 72 hrs by Calcein AM assay. Format: cell-based. To be noted: NIH3T3, 72 h. An outline of the steps:
as §1

In the case of `COc1ccc(CNc2ncnc3c2ncn3C2OC(CO)[C@@H](O)[C@H]2O)c(O)c1` (some centres undefined), the IC50 in the experiment with CCRF-CEM is 12.8 µM; in the experiment with HOS it was greater than 167 µM; in the experiment with K562 it was 80.8 µM; in experiment [1], 2.2 µM. Also, the Activity was found to be 22% in the experiment with Triticum aestivum and 0% in the experiment with Amaranthus.
As to `OC[C@H]1O[C@@H](n2cnc3c(NCc4ccccc4OC(F)(F)F)ncnc32)[C@H](O)[C@@H]1O`, the IC50 is greater than 167 µM in the experiment on CCRF-CEM; greater than 167 µM with B16; greater than 167 µM in the experiment on HOS; greater than 167 µM with G-361; greater than 167 µM with HL-60; 81.4 µM in the experiment on K562. The IC50 in [1] is greater than 167 µM. Moreover, the Activity in the experiment with Triticum aestivum is 61%; with Amaranthus it was 78%.
For `OC[C@H]1O[C@@H](n2cnc3c(NCc4cccc(OC(F)(F)F)c4)ncnc32)[C@H](O)[C@@H]1O`, the values for the Activity in the experiment with Triticum aestivum, in the experiment on Nicotiana tabacum and with Amaranthus were 90%, 86% and 104%, respectively. Further, the IC50 (in the experiment with HOS; in the experiment on G-361; in the experiment on K562; in [1]) was greater than 167 µM each time.
`OC[C@H]1O[C@@H](n2cnc3c(NCc4cc(F)cc(F)c4)ncnc32)C(O)C1O` (some centres undefined): the IC50 was 24.5 µM with CCRF-CEM; greater than 167 µM in [2]; greater than 167 µM with B16; greater than 167 µM in the experiment with G-361; 9.1 µM in the experiment with HL-60; greater than 167 µM in the experiment with K562. Moreover, the IC50 in [1] is greater than 167 µM. For the same compound, the Activity in the experiment on Triticum aestivum amounted to 195%; in the experiment with Nicotiana tabacum, 95%; with Amaranthus, 110%.
Turning to `OC[C@H]1O[C@@H](n2cnc3c(NCc4ccccc4C(F)(F)F)ncnc32)C(O)C1O` (some centres undefined), the Activity in the experiment with Triticum aestivum is 40%; in the experiment on Amaranthus, 121%. For the same compound, the IC50 (in the experiment with HOS; in the experiment on G-361; with K562; in [1]) was greater than 167 µM each time.
With `OC[C@H]1O[C@@H](n2cnc3c(NCc4ccc(F)cc4F)ncnc32)[C@H](O)[C@@H]1O`, the IC50 was 7.1 µM in the experiment on CCRF-CEM; greater than 167 µM in experiment [2]; greater than 167 µM in the experiment with B16; greater than 167 µM with HOS; greater than 167 µM with G-361; 3.4 µM in the experiment on HL-60. The IC50 in the experiment with K562 is 9.6 µM; in [1] it was greater than 167 µM. Further, the Activity in the experiment with Triticum aestivum is listed as 171%; with Nicotiana tabacum, 96%; in the experiment on Amaranthus, 88%.
Turning to `OC[C@H]1O[C@@H](n2cnc3c(NCc4cccc(O)c4O)ncnc32)[C@H](O)[C@@H]1O`, the Activity is reported as 7% with Triticum aestivum and 24% in the experiment with Amaranthus. Besides, the IC50 in the experiment on HOS was greater than 167 µM; in the experiment on G-361, 16.9 µM; with K562 it was 25.8 µM; in [1] it was 5.2 µM.
Turning to `OC[C@H]1O[C@@H](n2cnc3c(NCc4cccc(C(F)(F)F)c4)ncnc32)[C@H](O)[C@@H]1O`, the values for the Activity in the experiment on Triticum aestivum, with Nicotiana tabacum and in the experiment with Amaranthus were 95%, 85% and 93%, respectively. The IC50 (in the experiment with HOS; with G-361; in the experiment on K562; in experiment [1]) was greater than 167 µM in each case.
Take `OC[C@H]1O[C@@H](n2cnc3c(NCc4ccc(C(F)(F)F)cc4)ncnc32)[C@H](O)[C@@H]1O`: the Activity with Triticum aestivum came to 52%; with Amaranthus, 14%. Further, the IC50 (with HOS; in the experiment with G-361; with K562; in [1]) was greater than 167 µM in each case.
In the case of `COc1cccc(OC)c1CNc1ncnc2c1ncn2[C@@H]1O[C@H](CO)[C@@H](O)[C@H]1O`, the results for the Activity with Triticum aestivum and with Amaranthus were 68% and 54%, respectively.
As to `COc1ccc(CNc2ncnc3c2ncn3[C@@H]2O[C@H](CO)[C@@H](O)[C@H]2O)cc1O`, the IC50 (with CCRF-CEM; in experiment [2]; in the experiment on HL-60; in the experiment with K562; in [1]) was greater than 167 µM throughout. The results for the Activity in the experiment with Triticum aestivum and in the experiment with Amaranthus were 19% and 24%, respectively.
Consider `OC[C@H]1O[C@@H](n2cnc3c(NCc4cc(O)cc(O)c4)ncnc32)[C@H](O)[C@@H]1O`, for which the Activity is 96% with Triticum aestivum and 31% in the experiment with Amaranthus. The IC50 (with HOS; in the experiment on G-361; in the experiment with K562; in experiment [1]) was greater than 167 µM throughout.
`COc1cccc(CNc2ncnc3c2ncn3[C@@H]2O[C@H](CO)[C@@H](O)[C@H]2O)c1O`: the IC50 in the experiment on CCRF-CEM is 0.3 µM; in experiment [2], greater than 167 µM; with B16 it was greater than 167 µM; in the experiment with HOS, greater than 167 µM; in the experiment with G-361, 148 µM; with HL-60, 0.15 µM. Moreover, the IC50 in the experiment with K562 is 27.9 µM; in experiment [1], 20.2 µM. The Activity with Triticum aestivum is 10%; in the experiment on Amaranthus, 18%.
Turning to `OC[C@H]1O[C@@H](n2cnc3c(NCc4ccc(OC(F)(F)F)cc4)ncnc32)[C@H](O)[C@@H]1O`, the Activity was found to be 3% in the experiment on Triticum aestivum and 21% in the experiment on Amaranthus. The IC50 (with HOS; in the experiment with G-361; with K562; in experiment [1]) was greater than 167 µM each time.
Consider `COc1cc(CNc2ncnc3c2ncn3[C@@H]2O[C@H](CO)[C@@H](O)[C@H]2O)cc(OC)c1O`, for which the IC50 (in the experiment on HOS; with G-361; with K562; in experiment [1]) was greater than 167 µM throughout.
Turning to `COc1cccc(CNc2ncnc3c2ncn3[C@@H]2O[C@H](CO)[C@@H](O)[C@H]2O)c1OC`, the IC50 (in the experiment on CCRF-CEM; in the experiment with HOS; in the experiment with HL-60; in the experiment with K562; in [1]) was greater than 167 µM each time. Besides, the values for the Activity in the experiment with Triticum aestivum, in the experiment with Nicotiana tabacum and in the experiment on Amaranthus were 106%, 5% and 21%, respectively.
With `Cc1ccc(CNc2ncnc3c2ncn3[C@@H]2O[C@H](CO)[C@@H](O)[C@H]2O)cc1`, the IC50 (in the experiment on CCRF-CEM; in experiment [2]; in the experiment with HOS; in the experiment with HL-60; with K562; in [1]) was greater than 167 µM each time. Besides, the Activity in the experiment on Triticum aestivum came to 54.5%; in the experiment on Nicotiana tabacum it was 35%; in the experiment with Amaranthus, 49%.
As to `OC[C@H]1O[C@@H](n2cnc3c(NCc4cccc(I)c4)ncnc32)[C@H](O)[C@@H]1O`, the Activity in the experiment on Triticum aestivum is recorded as 58%; in the experiment with Nicotiana tabacum, 45%; in the experiment on Amaranthus it was 102%.
With `COc1cc(O)cc(OC)c1CNc1ncnc2c1ncn2[C@@H]1O[C@H](CO)[C@@H](O)[C@H]1O`, the 50% inhibitory concentration (IC50) (in the experiment with HOS; in the experiment with G-361; in the experiment on K562; in experiment [1]) was greater than 167 µM each time. Moreover, in the experiment with Amaranthus, the Activity turned out to be 7%.
Regarding `Cc1ccccc1CNc1ncnc2c1ncn2[C@@H]1O[C@H](CO)[C@@H](O)[C@H]1O` [METRIFUDIL], the IC50 is 14 µM with CCRF-CEM; greater than 167 µM in experiment [2]; greater than 167 µM in the experiment with HOS; greater than 167 µM with G-361; 3.3 µM in the experiment with HL-60; greater than 167 µM with K562. The IC50 in experiment [1] is greater than 167 µM. Further, the Activity in the experiment with Triticum aestivum came out at 141%; with Nicotiana tabacum, 98%; in the experiment with Amaranthus it was 99%.
Take `COc1cc(CNc2ncnc3c2ncn3[C@@H]2O[C@H](CO)[C@@H](O)[C@H]2O)cc(OC)c1`: the 50% inhibitory concentration (IC50) is greater than 167 µM in the experiment on CCRF-CEM, 20.2 µM in the experiment on HL-60, greater than 167 µM with K562 and greater than 167 µM in experiment [1]. Also, the Activity was 47% in the experiment with Triticum aestivum, 11% in the experiment with Nicotiana tabacum and 2% in the experiment with Amaranthus.
For the compound `OC[C@H]1O[C@@H](n2cnc3c(NCc4c(F)ccc(F)c4F)ncnc32)[C@H](O)[C@@H]1O`, the IC50 was 90.3 µM in the experiment with CCRF-CEM; greater than 167 µM with B16; greater than 167 µM in the experiment on G-361; 13 µM in the experiment with HL-60; greater than 167 µM with K562; greater than 167 µM in experiment [1]. The Activity was found to be 133% with Triticum aestivum, 92% with Nicotiana tabacum (in the assay text read “at 10 umol/L” for “at 1 umol/L”) and 94% in the experiment on Amaranthus.
With `OC[C@H]1O[C@@H](n2cnc3c(NCc4ccc(Cl)c(Cl)c4)ncnc32)[C@H](O)[C@@H]1O`, the IC50 in the experiment with CCRF-CEM is 3.8 µM; in the experiment on B16, greater than 167 µM; in the experiment on HOS, greater than 167 µM; in the experiment on G-361, 145 µM; in the experiment with HL-60 it was 2 µM; in the experiment on K562, 10.8 µM. For the same compound, the IC50 in [1] is 88.8 µM. For the same compound, the values for the Activity with Triticum aestivum, in the experiment on Nicotiana tabacum and with Amaranthus were 151%, 17% and 68%, respectively.
